Experimental data reported in ChEMBL document CHEMBL1159005, “Inhibitory effects of flavonoids on Moloney murine leukemia virus reverse transcriptase activity” (J Nat Prod, 1992).

Legend:
[1] = tested on: Moloney murine leukemia virus; test: Inhibition of Moloney murine leukemia virus reverse transcriptase using (riboadenylic acid)n(deoxythymidylic acid)12-18 as template primer by liquid scintillation counting
Outline: (§1)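 30 μl mix of 50 mM Tris-HCl pH 8.3, 75 mM KCl, 10 mM DTT, 3 mM MgCl₂, 3 μg nuclease-free BSA, 0.5 μg template-primer, 2 mM dTTP or dGTP with 0.5 μCi matching [³H]-dNTP, and 5 units MMLV RT. Incubated 37° for 30 min, stopped with EDTA. Duplicate aliquots spotted on DE-81 paper, washed, and counted by liquid scintillation.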

[2] = tested on: Moloney murine leukemia virus; test: Inhibition of Moloney murine leukemia virus reverse transcriptase using (ribocytidylic acid)n(deoxyguanylic acid)12-18 as template primer by liquid scintillation counting; outline: as §1
[3] = Selectivity for Moloney murine leukemia virus reverse transcriptase over Escherichia coli DNA polymerase 1

| SMILES | ID50 [1] [µM] | ID50 [2] [µM] | fold change (FC) [3] |
| --- | --- | --- | --- |
| O=C1CC(c2ccccc2)Oc2ccccc21 (stereo not drawn) | > 446 | > 446 | – |
| C[C@H]1O[C@@H](Oc2c(-c3cc(O)c(O)c(O)c3)oc3cc(O)cc(O)c3c2=O)[C@@H](O)[C@@H](O)[C@@H]1O | 10.1 | 9.69 | – |
| O=c1c(O)c(-c2ccc(O)cc2O)oc2cc(O)cc(O)c12 | 1.03 | 1.01 | 10 |
| C[C@@H]1O[C@@H](OC[C@H]2O[C@@H](Oc3c(-c4ccc(O)c(O)c4)oc4cc(O)cc(O)c4c3=O)[C@H](O)[C@@H](O)[C@@H]2O)[C@H](O)[C@H](O)[C@H]1O | 7.27 | 7.33 | – |
| O=c1cc(-c2ccccc2)oc2cc(O)ccc12 | > 420 | > 420 | – |
| O=c1c(O)c(-c2ccc(O)c(O)c2)oc2cc(O)cc(O)c12 | 0.2 | 0.17 | 10 |
| O=c1c(O)c(-c2ccccc2)oc2ccccc12 | > 420 | > 420 | – |
| COc1ccc([C@@H]2CC(=O)c3c(O)cc(O)cc3O2)cc1O | 20.9 | 22.1 | – |
| O=c1c(O)c(-c2ccc(O)cc2)oc2cc(O)cc(O)c12 | 1.22 | 1.29 | 10 |
| O=c1c(O)c(-c2ccc(O)c(O)c2)oc2cc(O)ccc12 | 0.28 | 0.24 | – |
| O=C1c2c(O)cc(O)cc2OC(c2ccc(O)c(O)c2)C1O (racemic) | 2.43 | 2.46 | 10 |
| Oc1cc(O)c2c(c1)O[C@H](c1ccc(O)c(O)c1)[C@H](O)C2 | 2.58 | 2.65 | – |
| O=c1c(O)c(-c2cc(O)c(O)c(O)c2)oc2cc(O)cc(O)c12 | 0.25 | 0.28 | 10 |
| Oc1cc(O)c2c(c1)O[C@H](c1ccc(O)c(O)c1)[C@@H](O)C2 | 2.75 | 2.86 | – |
